Reference: ChEMBL document CHEMBL1153561, “Staphylococcus aureus clinical isolate with high-level methicillin resistance with an lytH mutation caused by IS1182 insertion” (2008)
≈ marks a conversion by molar mass, not a printed value.

Key:
Type in all cases: functional
Staphylococcus aureus [1] = assay: Antibacterial activity against high-level methicillin-resistant Staphylococcus aureus SR-17164 harboring inactive lytH gene and active llm gene after 24 hrs by serial twofold dilution method; conditions: SR17164, 24 h
Procedure, shortened: (§1)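 Agar dilution MIC: tryptic soy agar plates carried serial twofold dilutions of antibiotic. Overnight tryptic soy broth cultures were diluted to about 10⁶ CFU/ml, and 1 μl of each suspension was spotted onto the plates. Plates were incubated 24 h at 37°C, then MICs were scored.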

Staphylococcus aureus [2] = assay: Antibacterial activity against high-level methicillin-resistant Staphylococcus aureus SRM1832 harboring inactive lytH and inactive llm gene after 24 hrs by serial twofold dilution method; conditions: SRM1832, 24 h; procedure, shortened: as §1
Staphylococcus aureus [3] = assay: Antibacterial activity against high-level methicillin-resistant Staphylococcus aureus SRM1663 harboring inactive lytH gene and active llm gene after 24 hrs by serial twofold dilution method; conditions: SRM1663, 24 h; procedure, shortened: as §1
Staphylococcus aureus [4] = assay: Antibacterial activity against high-level methicillin-resistant Staphylococcus aureus SRM1816 harboring inactive lytH and inactive llm gene after 24 hrs by serial twofold dilution method; conditions: SRM1816, 24 h; procedure, shortened: as §1
Staphylococcus aureus [5] = assay: Antibacterial activity against high-level methicillin-resistant Staphylococcus aureus SRM551 harboring active lytH and llm gene after 24 hrs by serial twofold dilution method; conditions: SRM551, 24 h; procedure, shortened: as §1
Staphylococcus aureus [6] = assay: Antibacterial activity against high-level methicillin-resistant Staphylococcus aureus SRM563 harboring active lytH gene and inactive llm gene after 24 hrs by serial twofold dilution method; conditions: SRM563, 24 h; procedure, shortened: as §1
Staphylococcus aureus [7] = assay: Antibacterial activity against high-level methicillin-resistant Staphylococcus aureus SRM1648 harboring inactive lytH gene and active llm gene after 24 hrs by serial twofold dilution method; conditions: SRM1648, 24 h; procedure, shortened: as §1
Staphylococcus aureus [8] = assay: Antibacterial activity against high-level methicillin-resistant Staphylococcus aureus SRM1825 harboring inactive lytH and inactive llm gene after 24 hrs by serial twofold dilution method; conditions: SRM1825, 24 h; procedure, shortened: as §1
Staphylococcus aureus [9] = assay: Antibacterial activity against high-level methicillin-resistant Staphylococcus aureus SR-17164 harboring lytH::IS1182 gene after 24 hrs by serial twofold dilution method; conditions: SR17164, 24 h; procedure, shortened: as §1
Staphylococcus aureus [10] = assay: Antibacterial activity against high-level methicillin-resistant Staphylococcus aureus SR-17164 harboring intact lytH gene after 24 hrs by serial twofold dilution method; conditions: SR17164, 24 h; procedure, shortened: as §1
Staphylococcus aureus [11] = assay: Antibacterial activity against low-level methicillin-resistant Staphylococcus aureus SR-17238 after 24 hrs by serial twofold dilution method; conditions: SR17238, 24 h; procedure, shortened: as §1
Staphylococcus aureus [12] = assay: Antibacterial activity against high-level methicillin-resistant Staphylococcus aureus SR-17164 with lytH gene inactivated by insertion sequence IS1182 measured after 24 hrs by serial twofold dilution method; conditions: SR17164, 24 h; procedure, shortened: as §1
Staphylococcus aureus [13] = assay: Antibacterial activity against high-level methicillin-resistant Staphylococcus aureus SRM1648 with deltarel-lytH region after 24 hrs by serial twofold dilution method; conditions: SRM1648, 24 h; procedure, shortened: as §1
Staphylococcus aureus [14] = assay: Antibacterial activity against low-level methicillin-resistant Staphylococcus aureus SR-20137 after 24 hrs by serial twofold dilution method; conditions: SR20137, 24 h; procedure, shortened: as §1
Staphylococcus aureus [15] = assay: Antibacterial activity against low-level methicillin-resistant Staphylococcus aureus SR-20202 after 24 hrs by serial twofold dilution method; conditions: SR20202, 24 h; procedure, shortened: as §1
Staphylococcus aureus [16] = assay: Antibacterial activity against low-level methicillin-resistant Staphylococcus aureus SR-20118 after 24 hrs by serial twofold dilution method; conditions: SR20118, 24 h; procedure, shortened: as §1
Staphylococcus aureus [17] = assay: Antibacterial activity against methicillin-resistant Staphylococcus aureus SRM1664 containing pSR100 harboring deletion in rel-lytH region after 24 hrs by serial twofold dilution method; conditions: SRM1664, 24 h
Staphylococcus aureus [18] = assay: Antibacterial activity against methicillin-resistant Staphylococcus aureus SRM2148 containing pSR108 harboring deletion in rel-lytH region after 24 hrs by serial twofold dilution method; conditions: SRM2148, 24 h
Staphylococcus aureus [19] = assay: Antibacterial activity against methicillin-resistant Staphylococcus aureus SRM1665 containing pSR108 harboring deletion in rel-lytH region after 24 hrs by serial twofold dilution method; conditions: SRM1665, 24 h
Staphylococcus aureus [20] = assay: Antibacterial activity against low-level methicillin-resistant Staphylococcus aureus SR-20280 after 24 hrs by serial twofold dilution method; conditions: SR20280, 24 h; procedure, shortened: as §1
Staphylococcus aureus [21] = assay: Antibacterial activity against methicillin-resistant Staphylococcus aureus SRM2149 containing pSR108 harboring deletion in rel-lytH region after 24 hrs by serial twofold dilution method; conditions: SRM2149, 24 h
Staphylococcus aureus [22] = assay: Antibacterial activity against methicillin-resistant Staphylococcus aureus SRM2150 containing pSR108 harboring deletion in rel-lytH region after 24 hrs by serial twofold dilution method; conditions: SRM2150, 24 h
Staphylococcus aureus [23] = assay: Antibacterial activity against methicillin-resistant Staphylococcus aureus SRM2151 containing pSR108 harboring deletion in rel-lytH region after 24 hrs by serial twofold dilution method; conditions: SRM2151, 24 h

Cc1nnc(SCC2=C(C(=O)O)N3C(=O)[C@@H](NC(=O)Cn4cnnn4)[C@H]3SC2)s1 [CEFAZOLIN]
MIC (Staphylococcus aureus [1]): 400 µg/mL (≈ 880 µM)
MIC (Staphylococcus aureus [2]): 200 µg/mL (≈ 440 µM)
MIC (Staphylococcus aureus [3]): 400 µg/mL (≈ 880 µM)
MIC (Staphylococcus aureus [4]): 100 µg/mL (≈ 220 µM)
MIC (Staphylococcus aureus [5]): 200 µg/mL (≈ 440 µM)
MIC (Staphylococcus aureus [6]): 12.5 µg/mL (≈ 27.5 µM)
MIC (Staphylococcus aureus [7]): 400 µg/mL (≈ 880 µM)
MIC (Staphylococcus aureus [8]): 200 µg/mL (≈ 440 µM)

C[C@@H](O)[C@H]1C(=O)N2C(C(=O)O)=C(SCCNC=N)C[C@H]12 [IMIPENEM ANHYDROUS]
MIC (Staphylococcus aureus [9]): 100 µg/mL (≈ 334 µM)
MIC (Staphylococcus aureus [10]): 50 µg/mL (≈ 167 µM)
MIC (Staphylococcus aureus [1]): 100 µg/mL (≈ 334 µM)
MIC (Staphylococcus aureus [2]): 50 µg/mL (≈ 167 µM)
MIC (Staphylococcus aureus [11]): ≤ 0.1 µg/mL
MIC (Staphylococcus aureus [12]): 100 µg/mL (≈ 334 µM)
MIC (Staphylococcus aureus [3]): 100 µg/mL (≈ 334 µM)
MIC (Staphylococcus aureus [4]): 25 µg/mL (≈ 83.5 µM)
MIC (Staphylococcus aureus [5]): 50 µg/mL (≈ 167 µM)
MIC (Staphylococcus aureus [6]): 0.39 µg/mL (≈ 1.3 µM)
MIC (Staphylococcus aureus [7]): 100 µg/mL (≈ 334 µM)
MIC (Staphylococcus aureus [8]): 50 µg/mL (≈ 167 µM)
MIC (Staphylococcus aureus [13]): 50 µg/mL (≈ 167 µM)

COc1cccc(OC)c1C(=O)N[C@@H]1C(=O)N2[C@@H]1SC(C)(C)[C@@H]2C(=O)O [METHICILLIN]
MIC (Staphylococcus aureus [9]): 1600 µg/mL (≈ 4210 µM)
MIC (Staphylococcus aureus [10]): 800 µg/mL (≈ 2100 µM)
MIC (Staphylococcus aureus [14]): 12.5 µg/mL (≈ 32.9 µM)
MIC (Staphylococcus aureus [1]): 1600 µg/mL (≈ 4210 µM)
MIC (Staphylococcus aureus [15]): 25 µg/mL (≈ 65.7 µM)
MIC (Staphylococcus aureus [2]): 800 µg/mL (≈ 2100 µM)
MIC (Staphylococcus aureus [16]): 12.5 µg/mL (≈ 32.9 µM)
MIC (Staphylococcus aureus [11]): 6.3 µg/mL (≈ 16.6 µM)
MIC (Staphylococcus aureus [12]): 1600 µg/mL (≈ 4210 µM)
MIC (Staphylococcus aureus [17]): 6.3 µg/mL (≈ 16.6 µM)
MIC (Staphylococcus aureus [3]): 1600 µg/mL (≈ 4210 µM)
MIC (Staphylococcus aureus [4]): 100 µg/mL (≈ 263 µM)
MIC (Staphylococcus aureus [18]): 12.5 µg/mL (≈ 32.9 µM)
MIC (Staphylococcus aureus [5]): 800 µg/mL (≈ 2100 µM)
MIC (Staphylococcus aureus [19]): 25 µg/mL (≈ 65.7 µM)
MIC (Staphylococcus aureus [20]): 6.3 µg/mL (≈ 16.6 µM)
MIC (Staphylococcus aureus [21]): 25 µg/mL (≈ 65.7 µM)
MIC (Staphylococcus aureus [6]): 12.5 µg/mL (≈ 32.9 µM)
MIC (Staphylococcus aureus [22]): 50 µg/mL (≈ 131 µM)
MIC (Staphylococcus aureus [7]): 1600 µg/mL (≈ 4210 µM)
MIC (Staphylococcus aureus [8]): 400 µg/mL (≈ 1050 µM)
MIC (Staphylococcus aureus [13]): 1600 µg/mL (≈ 4210 µM)
MIC (Staphylococcus aureus [23]): 6.3 µg/mL (≈ 16.6 µM)
